Experiment [1] concerns Mus musculus. Nature of the experiment: Antiobesity activity in B6.V/J ob/ob mouse assessed as change in kidney weight at 50 mg/kg, po bid measured after 14 days (reference value: 0.339 +/- 0.009 g). It counts as functional.
In experiment [2] the test system is Mus musculus. In words: Antiobesity activity in B6.V/J ob/ob mouse assessed as change in brain weight at 50 mg/kg, po bid measured after 14 days (reference value: 0.340 +/- 0.017 g). Format: functional.
The test system of experiment [3] is Mus musculus. In words: Antiobesity activity in B6.V/J ob/ob mouse assessed as change in heart weight at 5 mg/kg, po bid measured after 14 days (reference value: 0.150 +/- 0.003 g). Format: functional.
For experiment [4], the system named is Mus musculus. Nature of the experiment: Antiobesity activity in B6.V/J ob/ob mouse assessed as inhibition of food intake at 50 mg/kg, ip measured up to 12 hrs relative to vehicle-treated control. To be noted: route intraperitoneal. Format: functional. The gist of the method:
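Male mice were acclimated 1 week at 23 ± 3 °C and 50 ± 20% humidity, then fasted 24 h. They were dosed once intraperitoneally with vehicle or compound: 50 mg/kg in C57BL/6, or 12.5, 25 or 50 mg/kg in B6.V-Lep^ob/J. Food intake was measured at 2, 6 and 12 h versus vehicle control.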

Experiment [5] addresses T1, 5-hydroxytryptamine receptor 1A (Homo sapiens, UniProt P08908).
T1 sequence (P08908 whole entry): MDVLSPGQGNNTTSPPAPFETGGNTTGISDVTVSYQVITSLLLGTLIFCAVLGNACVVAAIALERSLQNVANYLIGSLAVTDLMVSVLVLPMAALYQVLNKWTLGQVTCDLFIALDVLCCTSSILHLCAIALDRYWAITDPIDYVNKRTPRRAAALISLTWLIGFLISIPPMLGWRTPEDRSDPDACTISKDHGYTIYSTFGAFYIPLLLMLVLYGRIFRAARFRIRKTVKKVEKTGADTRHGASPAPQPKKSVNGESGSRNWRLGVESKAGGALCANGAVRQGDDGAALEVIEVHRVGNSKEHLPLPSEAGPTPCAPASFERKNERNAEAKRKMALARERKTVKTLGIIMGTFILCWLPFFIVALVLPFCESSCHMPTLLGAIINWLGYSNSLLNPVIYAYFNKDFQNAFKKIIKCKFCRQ
In words: Displacement from [3H]8-OH-DPAT from human recombinant 5HT-1A receptor expressed in HEK293 cells after 120 mins. Format: cell-based. Summed up:
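Membranes from HEK293-EBNA cells stably expressing recombinant human 5-HT1A. Incubated with 2 nM [3H]8-OH-DPAT and test compound at a range of concentrations in 50 mM Tris-HCl pH 7.4 with 5 mM MgSO4.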

In experiment [6] the test system is Mus musculus. In words: Antiobesity activity in B6.V/J ob/ob mouse assessed as change in lung weight at 25 mg/kg, po bid measured after 14 days (reference value: 0.143 +/- 0.013 g). It counts as functional.

Structures are written as SMILES.

With `Cl.Clc1cccc(Nc2nc(Cc3ccccc3)nc3c2CCNCC3)c1`, the Activity in the experiment on Mus musculus [1] is listed as 0.35 g; with Mus musculus [2], 0.36 g; in the experiment on Mus musculus [3], 0.163 g; with Mus musculus [6], 0.154 g. Besides, in the experiment on Mus musculus [4], the inhibition in vivo at 50 mg/kg was determined as 93.3%. The 50% inhibitory concentration (IC50) in experiment [5] amounted to 1060 nM.

The inhibition in vivo is the percentage by which the read-out fell short of the control. As usually defined, the IC50 is the midpoint of a concentration-inhibition curve.

The record behind these values is ChEMBL document CHEMBL2390866, “Novel pyrimidoazepine analogs as serotonin 5-HT(2A) and 5-HT(2C) receptor ligands for the treatment of obesity” (Eur J Med Chem, 2013).
